Here are results for 18 compounds from ChEMBL document CHEMBL1158555, “Structure-activity relationships of bioisosteric replacement of the carboxylic acid in novel androgen receptor pure antagonists” (Bioorg Med Chem, 2010).

In one data set the target is T1, Androgen receptor (Homo sapiens, UniProt P10275).
T1 sequence (P10275 whole entry): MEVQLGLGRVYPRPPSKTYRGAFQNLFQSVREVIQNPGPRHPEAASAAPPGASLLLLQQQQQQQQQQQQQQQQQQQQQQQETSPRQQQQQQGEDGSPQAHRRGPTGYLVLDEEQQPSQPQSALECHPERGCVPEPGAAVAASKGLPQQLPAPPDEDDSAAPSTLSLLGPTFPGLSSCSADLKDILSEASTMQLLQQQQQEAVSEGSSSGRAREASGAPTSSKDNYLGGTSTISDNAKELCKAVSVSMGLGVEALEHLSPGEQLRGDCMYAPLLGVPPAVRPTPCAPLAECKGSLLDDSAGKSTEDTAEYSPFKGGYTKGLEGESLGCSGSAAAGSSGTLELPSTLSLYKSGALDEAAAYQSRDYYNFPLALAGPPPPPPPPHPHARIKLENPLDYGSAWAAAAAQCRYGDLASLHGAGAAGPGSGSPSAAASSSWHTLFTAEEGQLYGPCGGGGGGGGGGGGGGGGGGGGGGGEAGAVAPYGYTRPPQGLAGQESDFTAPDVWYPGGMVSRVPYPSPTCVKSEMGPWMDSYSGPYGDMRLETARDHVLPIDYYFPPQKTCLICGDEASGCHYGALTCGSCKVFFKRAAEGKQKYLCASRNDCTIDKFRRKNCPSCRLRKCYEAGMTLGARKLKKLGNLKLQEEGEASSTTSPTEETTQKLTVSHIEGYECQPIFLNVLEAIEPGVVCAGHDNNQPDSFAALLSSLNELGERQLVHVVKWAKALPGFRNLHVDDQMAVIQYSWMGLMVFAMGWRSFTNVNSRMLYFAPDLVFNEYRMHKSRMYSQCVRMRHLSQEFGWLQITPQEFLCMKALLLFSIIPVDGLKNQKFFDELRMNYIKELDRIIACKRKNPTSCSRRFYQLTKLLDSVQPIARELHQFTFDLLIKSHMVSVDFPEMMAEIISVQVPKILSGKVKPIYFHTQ
Put plainly: Displacement of [3H]mibolerone from human AR expressed in CHO-K1 cells after 2 hrs by scintillation counting. In kind it is cell-based. (Loss of bound radioactivity is the signal in a displacement assay; it reports binding, not function.)

Data set [1] has as its target T2, Androgen receptor (Homo sapiens) (UniProt P10275).
T2 sequence (whole entry): T1 sequence (P10275 whole entry)
The experiment in a line: Agonist activity at AR in human LNCAP cells assessed as effect on cell proliferation after 6 days. In kind it is functional, cell-based. An outline of the steps: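 LNCaP cells were pre-starved and plated in phenol red-free RPMI 1640 with 5% DCC-FBS. After overnight attachment, test compound was added without R1881 for 6 days. Proliferation was read by MTS (CellTiter 96 AQueous One). Agonism was scored +/− from the growth dose-response curve.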

Data set [2] deals with T2, Androgen receptor (Homo sapiens). To be noted: HeLa.
The target is the same in data set [3]. To be noted: HeLa. The source holds these as a separate data set.
Data set [4] can be described thus: Metabolic stability in human liver microsomes assessed as compound remaining at […] after 15 mins by LC-MS/MS analysis. Type of data set: ADME, Microsome. The note with it: read-out: Stability. In general terms: Liver microsomes are a subcellular fraction often used to study metabolism.
A further data set has as its system LNCaP. The experiment in a line: Antitumor activity against human LNCAP cells xenografted in po dosed SCID mouse assessed as inhibition of tumor growth administered once daily in seven cycles of 5 days on and 2 days off schedule. In kind it is functional, organism-based. The procedure, abridged: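 LNCaP cells (2×10^6) were injected subcutaneously into 6-week-old male SCID mice. At tumour size 90–400 mm³, mice were randomised and dosed orally in 5% gum arabic at 10 mL/kg body weight. Dosing ran as seven cycles of 5 days on, 2 days off, with n = 6 per group.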

The species entered for a further data set is Mus musculus. Put plainly: Antiandrogenic activity in castrated mouse assessed as reduction in testosterone-induced wet weight gain of seminal vesicle. In kind it is functional.

Active and inactive are the calls of the source. No cut-off for these calls is given here.

`CC1(C)C(=O)N(c2ccc(C#N)c(C(F)(F)F)c2)C(=S)N1CCCc1nnn[nH]1`: on Androgen receptor, the IC50 is greater than 1000 nM. Further, the outcome in data set [1] was inactive. Further, the EC5 in data set [2] was greater than 10 µM.

For the compound `CC1(C)C(=O)N(c2ccc(C#N)c(C(F)(F)F)c2)C(=S)N1CCCC(=O)O`, the IC50 at Androgen receptor came out at 3900 nM. Moreover, the result in data set [1] was inactive. Besides, the EC5 in data set [3] and in data set [2] was greater than 10 µM each time. In addition, the remaining in data set [4] amounted to 97%.

Compound `CN1C(=S)N(c2ccc(C#N)c(C(F)(F)F)c2)C(=O)C1(C)C` showed a half-inhibitory concentration (IC50) on Androgen receptor of 15 nM. Besides, the outcome in data set [1] was Active. Moreover, the EC5 was 8e-05 µM in data set [3] and less than 0.001 µM in data set [2].

`CC1(C)C(=O)N(c2ccc(C#N)cc2)C(=S)N1CCCS(N)(=O)=O` returned a half-maximal inhibitory concentration (IC50) on Androgen receptor greater than 5000 nM. The EC5 in data set [3] was greater than 10 µM. Moreover, the remaining in data set [4] was found to be 92%.

Regarding `Cc1cc(N2C(=O)C(C)(C)N(CCCS(N)(=O)=O)C2=S)ccc1C#N`, at Androgen receptor, the IC50 is greater than 1000 nM. In addition, the result in data set [1] was inactive. Moreover, the EC5 in data set [3] is greater than 10 µM. The remaining in data set [4] was 94%.

For `CN(C)S(=O)(=O)CCCN1C(=S)N(c2ccc(C#N)c(C(F)(F)F)c2)C(=O)C1(C)C`, at Androgen receptor, the concentration for half-maximal inhibition (IC50) stood at 80 nM. In addition, the outcome in data set [1] was Active. Moreover, the EC5 in data set [2] worked out at 0.11 µM.

Take `CC1(C)C(=O)N(c2ccc(C#N)c(C(F)(F)F)c2)C(=S)N1CCCNC(N)=O`: the IC50 on Androgen receptor was determined as 800 nM. In addition, the result in data set [1] was inactive. The values for the EC5 in data set [3] and in data set [2] were 0.35 µM and 0.65 µM, respectively.

Consider `CC1(C)C(=O)N(c2ccc(C#N)c(C(F)(F)F)c2)C(=S)N1CCCCS(N)(=O)=O`, for which the half-maximal inhibitory concentration (IC50) on Androgen receptor is greater than 1000 nM. Also, the outcome in data set [1] was inactive. Also, the EC5 in data set [3] and in data set [2] was greater than 10 µM each time.

On to `CC1(C)C(=O)N(c2ccc(C#N)c(C(F)(F)F)c2)C(=S)N1CCCS(=O)(=O)O`, for which, on Androgen receptor, the IC50 is greater than 1000 nM. Moreover, the result in data set [1] was Active. This compound yielded an EC5 in data set [2] greater than 10 µM.

With `CC1(C)C(=O)N(c2ccc(C#N)c(C(F)(F)F)c2)C(=S)N1CCCNS(N)(=O)=O`, at Androgen receptor, the concentration for half-maximal inhibition (IC50) is greater than 1000 nM. In addition, in data set [1], the outcome was inactive. For the same compound, the EC5 in data set [3] and in data set [2] was greater than 10 µM in each case.

As to `CC1(C)C(=O)N(c2ccc(C#N)c(C(F)(F)F)c2)C(=S)N1CCCS(N)(=O)=O`, the IC50 on Androgen receptor was determined as 400 nM. Besides, the result in data set [1] was inactive. Moreover, the EC5 in data set [3] and in data set [2] was greater than 10 µM each time. Further, the remaining in data set [4] came out at 95%.

With `Cc1c(N2C(=O)C(C)(C)N(CCCS(N)(=O)=O)C2=S)ccc(C#N)c1C(F)(F)F`, the IC50 on Androgen receptor was determined as 260 nM. Besides, in data set [1], the outcome was Active. In data set [3], the EC5 turned out to be 2 µM. Besides, the remaining in data set [4] was found to be 89%.

`CC1(C)C(=O)N(c2ccc(C#N)c(Cl)c2)C(=S)N1CCCS(N)(=O)=O` displayed a concentration for half-maximal inhibition (IC50) at Androgen receptor of 440 nM. The result in data set [1] was inactive. In addition, the inhibition entry with LNCaP is “Dose-dependent effect”. Further, in the data set filed under Mus musculus, the median effective dose (ED50) came out at 10 mg/kg. The remaining in data set [4] stood at 100%.

Take `COc1cc(N2C(=O)C(C)(C)N(CCCS(N)(=O)=O)C2=S)ccc1C#N`: the IC50 on Androgen receptor was 1900 nM. Further, in data set [1], the result was Active. Moreover, in data set [3], the EC5 was greater than 10 µM. In addition, in data set [4], the remaining was determined as 100%.

With `Cc1cc(C#N)c(C(F)(F)F)cc1N1C(=O)C(C)(C)N(CCCS(N)(=O)=O)C1=S`, on Androgen receptor, the IC50 was greater than 5000 nM. In addition, in data set [3], the EC5 was greater than 10 µM. Further, the remaining in data set [4] was found to be 91%.

With `CC1(C)C(=O)N(c2ccc(C#N)c(C(F)(F)F)c2)C(=S)N1CCS(N)(=O)=O`, at Androgen receptor, the IC50 was 770 nM. Also, in data set [1], the result was inactive. Further, the results for the EC5 in data set [3] and in data set [2] were 7.2 µM and greater than 10 µM, respectively.

The compound `CNS(=O)(=O)CCCN1C(=S)N(c2ccc(C#N)c(C(F)(F)F)c2)C(=O)C1(C)C` came in with a half-maximal inhibitory concentration (IC50) at Androgen receptor of 170 nM. Moreover, the result in data set [1] was inactive. Also, the EC5 in data set [3] is 1.4 µM; in data set [2], greater than 10 µM.

`CC1(C)C(=O)N(c2ccc(C#N)c(C(F)(F)F)c2)C(=S)N1CCCC(N)=O` showed an IC50 at Androgen receptor of 480 nM. Further, the result in data set [1] was inactive. The EC5 in data set [3] is greater than 10 µM; in data set [2], 3.6 µM.

As a reminder, the IC50 is the midpoint of a concentration-inhibition curve. A lower IC50 goes with higher potency. A word on the ED50: it is the dose that gives a 50% effect, or the effect in half of the subjects.
